Reference: article PMC12018814 (Plant Biotechnology Journal, 2025)

Test system: Ach15909
Assay: HPLC of salidroside formed
Format: biochemical, Astilbe chinensis
Conditions: 2 mM UDP-glucose, 0.05-2.0 mM tyrosol, 50 mM PB pH 8.0, 37 °C, 30 min
Procedure, shortened: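 Recombinant A. chinensis UGT was expressed in E. coli Rosetta 2 (DE3), Ni-NTA purified with an imidazole gradient, exchanged into PBS pH 7.4, and quantified by BCA. Reactions were started by adding protein and quenched for C18 HPLC (0.1% formic acid water/acetonitrile gradient, 275 nm). Salidroside was quantified against an external standard curve, in triplicate, with kinetic parameters from non-linear fitting.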

`OCCc1ccc(O)cc1` [compound 1, tyrosol] was tested, and the Km was 740 ± 200 µM.
